TRPC6 inhibitor: mouse TRPC6 channel inhibition. Q61143. HEK293-TRPC6, membrane potential dye, ACh-evoked depolarization; hits give low values. B-score at 10 µM. 1.1% of 310,000 active;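 active = B-score under library mean minus 3 SD, initial fluorescence not abnormally high, positive integrated signal ratio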;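 note: B-score derived from integrated fluorescence ratio over the kinetic read; more negative B-score means stronger inhibition of depolarization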
Target sequence (Q61143 whole entry, looked up): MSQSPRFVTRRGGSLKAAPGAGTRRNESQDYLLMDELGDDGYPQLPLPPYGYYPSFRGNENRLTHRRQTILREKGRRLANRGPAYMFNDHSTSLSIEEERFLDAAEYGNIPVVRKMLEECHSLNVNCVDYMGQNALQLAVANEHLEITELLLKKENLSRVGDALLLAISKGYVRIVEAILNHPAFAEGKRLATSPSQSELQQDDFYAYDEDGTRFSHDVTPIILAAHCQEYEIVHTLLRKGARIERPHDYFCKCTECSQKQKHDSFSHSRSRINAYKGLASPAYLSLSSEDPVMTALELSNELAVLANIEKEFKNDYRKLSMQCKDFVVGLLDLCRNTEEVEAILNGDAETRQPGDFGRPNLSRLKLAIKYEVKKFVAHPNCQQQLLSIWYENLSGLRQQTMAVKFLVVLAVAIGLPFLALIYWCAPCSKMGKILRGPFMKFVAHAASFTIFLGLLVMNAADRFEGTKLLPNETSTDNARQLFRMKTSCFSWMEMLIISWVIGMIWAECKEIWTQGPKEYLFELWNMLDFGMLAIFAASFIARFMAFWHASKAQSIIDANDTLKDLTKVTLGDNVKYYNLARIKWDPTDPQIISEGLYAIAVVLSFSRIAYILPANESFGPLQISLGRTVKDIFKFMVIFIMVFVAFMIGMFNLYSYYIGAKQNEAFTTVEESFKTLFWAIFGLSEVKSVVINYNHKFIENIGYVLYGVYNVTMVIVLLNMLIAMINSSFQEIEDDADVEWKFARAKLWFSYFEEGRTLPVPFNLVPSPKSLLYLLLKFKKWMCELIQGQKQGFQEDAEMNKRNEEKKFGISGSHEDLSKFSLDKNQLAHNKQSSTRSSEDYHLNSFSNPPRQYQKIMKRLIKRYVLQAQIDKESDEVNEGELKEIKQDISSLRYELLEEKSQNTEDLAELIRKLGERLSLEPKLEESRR
TRPC6 activator: activates the mouse TRPC6 cation channel | Q61143 | HEK293-TRPC6 membrane potential dye fluorescence; hits give high values | B-score at 10 µM | 0.13% of 310,000 active | AID 2550;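 active = B-score of the integrated fluorescence ratio above library mean plus 3 SD, and starting fluorescence ratio within library mean plus 5 SD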;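 note: higher score means more depolarization so channel activation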
TRPC4 inh: inhibitors of mouse TRPC4 channel; HEK293 TRPC4beta/mu-opioid, DAMGO-evoked Fluo4 calcium flux; hits give low values; B-score at 10 µM; 0.39% of 300,000 active;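 active = B-score over 3 SD under the library average, no early fluorescence shift, positive overall ratio signal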
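Material: HEK293 cells with stable TRPC4beta plus mu-opioid receptor expression; probe or stimulus: DAMGO in two steps, submaximal then maximal; technique: Fluo4 calcium fluorescence by kinetic imaging, 5 s 1 Hz baseline; measure: integrated fluorescence ratio relative to baseline, converted to per-well B score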
TRPC4 PAM: TRPC4 (mouse) allosteric potentiation. HEK293 TRPC4beta/mu-opioid, DAMGO EC20, Fluo-4 Ca2+ flux; hits give high values. B-score at 10 µM. 0.42% of 310,000 active;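 active = B-score of calcium response area above 5 SD of library B-scores, with initial fluorescence ratio within 5 SD of library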
TRPC4 act: opens the mouse TRPC4 cation channel; 0.49% of 310,000 active; HEK293 TRPC4beta/mu-opioid, Fluo4 calcium fluorescence; hits give high values; B-score at 10 µM;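 active = B-score above 5 SD of library B-scores, and initial fluorescence ratio not above library mean plus 5 SD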;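 note: positive B-score marks a calcium rise read as TRPC4 activation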
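Assay system – TRPC4beta and mu-opioid receptor HEK293 stable cells · Measured by – Fluo4 fluorescence, kinetic · Schedule – dye loading 45 min room temperature, 110 s kinetic read · Read-out – B-scored integrated calcium fluorescence ratio · Controls – buffer and maximal DAMGO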
Each line names hits and unclear results; the compound was inactive in the other large screens. Shown are actives, neighbours in structure and some others; about 2.3% of the full set was active somewhere.

Fc1ccccc1CN1CCN(c2ccc(Cl)cc2)CC1	none
O=C(CCCc1ccccc1)NCCc1cnc[nH]1	TRPC4 act 143
Cc1ccc(OCCOc2cccc(C=C3C(=O)NC(=O)NC3=O)c2)cc1	none
O=C1C2CCCN2C(c2ccncc2)N1c1ccc(Cl)c(Cl)c1 (stereo not drawn)	TRPC4 PAM 11
CC(N)Cc1c[nH]c2ccc(Cl)cc12 (stereo not drawn)	TRPC4 PAM 13
COc1ccc(CC2c3cc(OC)c(OC)cc3CCN2C)cc1O (stereo not drawn)	none
Nc1cc(N2CCNCC2)ccc1[N+](=O)[O-]	TRPC4 PAM 26, TRPC4 act 77
CC1CN(c2ccc([N+](=O)[O-])cc2Cl)CCN1 (stereo not drawn)	TRPC4 PAM 66, TRPC4 act 63
Clc1ccc(N2CCNCC2)nn1	TRPC4 PAM 22
O=c1cccc2n1C[C@H]1C[C@@H]2CN2CCCC[C@@H]12	none
COc1ccc(C2NCCc3[nH]cnc32)cc1 (stereo not drawn)	TRPC4 act 175
CC(N)Cc1c[nH]c2cc3c(cc12)OCCO3 (stereo not drawn)	TRPC4 act 143
CCCNC(=O)N1[C@H]2CC[C@@H]1C(C(=O)OC)=C(c1cc3ccccc3o1)C2	none
COc1nc2ccccc2c(=O)n1-c1ccc(C)cc1	none
O=[N+]([O-])c1ccc(-[n+]2c(-c3ccccc3)cc(-c3ccccc3)cc2-c2ccccc2)cc1	none
COC/C=C1\CN2C3C[C@@H]1[C@H]1COC4=Nc5cc(OC)c(OC)c(OC)c5[C@@]43C[C@@H]12	none
CC(C)(C#CCCCCC#CC(C)(C)[N+](C)(C)C)[N+](C)(C)C	none
CCC(C)NS(=O)(=O)c1ccc(OCC(=O)N2CCN(CC)CC2)cc1 (stereo not drawn)	none
COc1ccc(CN2CCCC(C(=O)c3sccc3C)C2)cc1O (stereo not drawn)	TRPC4 inh -7
O=[N+]([O-])c1ccc(N2CCNCC2)c2ncccc12	TRPC6 inhibitor -5.5, TRPC4 PAM 24, TRPC4 act 69
O=[N+]([O-])c1ccc(N2CCNCC2)cc1N1CCCCCC1	TRPC4 PAM 18
CCN(CC)CC(=O)Nc1ccc(Cl)cc1C(=O)c1ccccc1	TRPC4 inh -6
CN1CCN(c2ccc([N+](=O)[O-])c(N3CCCCC3)c2)CC1	none
N#CCCn1cc(C(=O)NCc2ccccc2)c(-c2ccc3c(c2)OCCO3)n1	none
CN1CCN(Cc2cc(C(C)(C)C)c(O)c(C(C)(C)C)c2)CC1	TRPC4 PAM 11
CC(C)Oc1ccc(CCN)cc1Cl	none
O=C(Cc1ccccc1)N1CCN(Cc2cccc(Br)c2)CC1	TRPC4 inh -5
CCC(=O)OC1(c2cccc(C)c2)CC(C)N(C)CC1C (stereo not drawn)	TRPC4 act 68
O=C1C2CCN(CC2)C1Cc1ccc(OCc2ccccc2)cc1 (stereo not drawn)	none
CN1CCN(Cc2ccc(N)cc2)CC1	none
Oc1c(Br)cc(Br)cc1Oc1ccc(Br)cc1Br	none
COC(=O)C1=C(c2cc3ccccc3s2)C[C@@H]2CC[C@H]1N2C(=O)N1CCOCC1	none
COC(=O)C(O)(c1ccc(NC(=S)NC(=O)c2ccc(Cl)cc2Cl)cc1)C(F)(F)F (stereo not drawn)	none
CN1CCN(c2ccc([N+](=O)[O-])cc2Cl)CC1	TRPC4 PAM 27
Cc1cnc(NC(=O)CN2CCCCC2)s1	none
c1ccc(C2NCCc3[nH]cnc32)cc1 (stereo not drawn)	none
CCCCn1c(C)c(C(=O)O)c2cc(OC)c3ccccc3c21	none
CNC(C)Cc1ccccc1Sc1ccc(O)cc1 (stereo not drawn)	TRPC4 inh -6
c1ccc2nc(OCCN3CC3)ccc2c1	TRPC4 PAM 18
COc1ccc(CNCCc2ccc3c(c2)OCO3)cc1Br	TRPC4 act 107
CN1CCN(c2cc([N+](=O)[O-])ccc2Cl)CC1	none
CNC(=O)N(C)c1ccc(C(O)(C(=O)OC)C(F)(F)F)cc1 (stereo not drawn)	none
O=P(Nc1ccccc1)(Nc1ccccc1)Oc1ccc(Cl)cc1	TRPC4 PAM 10
COc1ccc(CCN)cc1O	TRPC4 act 43
O=C(Cc1ccc([N+](=O)[O-])cc1)N1CCN(Cc2ccc3c(c2)OCO3)CC1	none
CCOC(=O)C(O)(c1ccc(NC(=S)NC(=O)c2ccc(Cl)cc2Cl)cc1)C(F)(F)F (stereo not drawn)	TRPC4 PAM 13
CN1CCN(c2ccc([N+](=O)[O-])c3cccnc23)CC1	TRPC4 PAM 18, TRPC4 act 64
CCOC(=O)C(O)(c1ccc(NC(=S)NC(=O)c2ccc(Cl)cc2Cl)c(C)c1)C(F)(F)F (stereo not drawn)	TRPC4 PAM 16
COc1ccc(C)cc1NC1=NC(C)(C)CS1	TRPC4 inh -6
COc1nc2ccccc2c(=O)n1-c1ccc(Cl)cc1	TRPC4 PAM 11
CCOC(=O)c1cc(C)n(CCc2cnc[nH]2)c1C	TRPC4 act 138
COc1ccc(Br)cc1CNCCc1ccc2c(c1)OCO2	none
CCC(=O)C(CCN1CCOCC1)(c1ccccc1)c1ccccc1	TRPC4 act 62
CCN1CCN(C(=O)COc2ccc(S(=O)(=O)N3CCOCC3)cc2C)CC1	none
CCC(=O)OC1(Cc2ccc(CC)cc2)CC(C)N(C)CC1C (stereo not drawn)	TRPC4 inh -8, TRPC4 act 48
COc1ccc(CN2CCN(C(=O)Cc3ccccc3)CC2)c(OC)c1	none
OC(c1ccccc1)(c1ccc(Cl)cc1)C1CN2CCC1CC2 (stereo not drawn)	none
CN1CCN(c2ccc([N+](=O)[O-])c(N)c2)CC1	TRPC4 PAM 10
NC(N)=N/N=C/c1cn(-c2ccccc2)nc1-c1cccs1	TRPC4 act 97
Cc1cc(OC(=O)N(C)C)nc(SCc2c(Cl)cccc2Cl)n1	TRPC4 PAM 11
N[C@@H](Cc1c[nH]c2ccccc12)c1nnc(SCc2ccc(Cl)cc2)o1	none
O=C(O)C(Cc1cnc[nH]1)NS(=O)(=O)c1ccc(Br)cc1 (stereo not drawn)	none
COc1ccc(Br)cc1CN1CCN(C(=O)Cc2ccccc2)CC1	TRPC4 inh -6
CCOc1cc2c(cc1OCC)-n1cccc1C(c1cc(OC)ccc1F)NC2 (stereo not drawn)	none
Clc1cc(I)cc(Cl)c1NC1=NCCN1	none
CNc1cc(N2CCNCC2)ccc1[N+](=O)[O-]	TRPC4 PAM 13
CN1CCN(Cc2cc3c(cc2[N+](=O)[O-])OCO3)CC1	none
Oc1c(Br)cc(Br)cc1CN1CCN(Cc2ccccc2)CC1	TRPC4 PAM 20
COC(=O)C(O)(c1ccc(NC(=S)NC(=O)c2ccc(Cl)cc2Cl)c(C)c1)C(F)(F)F (stereo not drawn)	TRPC4 PAM 32

Screens: PubChem BioAssay, Johns Hopkins Ion Channel Center
